Results of several laboratories.
Lines come from different studies, so protocols differ.
Cell line: HCT-116
Read-out: cell growth or viability

| SMILES | test | conditions | IC50 |
| --- | --- | --- | --- |
| COc1cc2c3c(n(CCCN4CCOCC4)c(=O)c2cc1OC)-c1cc2c(cc1C3=O)OCO2 |  | 72 h | 0.618 µg/mL |
| CC[C@@]1(OC(=O)[C@@H](N)CCSC)C(=O)OCc2c1cc1n(c2=O)Cc2cc3cc4c(cc3nc2-1)OCO4 | MTT |  | 56 nM |
| O=c1ccc2cc3ccoc3cc2o1 | WST-1 | 48 h | 26100 nM |
| COc1ccc2c(c1)[nH]c1c(C)nccc12 | MTT | 72 h | 25100 nM |
| O=c1ccc2ccc3occc3c2o1 | WST-1 | 48 h | 8700 nM |
| N.N.[Cl][Pt][Cl] |  | 48 h | 16300 nM |
| CC[C@@]1(OC(=O)[C@@H](N)C(C)C)C(=O)OCc2c1cc1n(c2=O)Cc2cc3cc4c(cc3nc2-1)OCO4 | MTT |  | 46 nM |
| N.N.[Cl][Pt][Cl] | SRB |  | 5300 nM |
| CC1=C(O)C(=O)C=C2C1=CC=C1[C@@]2(C)CC[C@@]2(C)[C@@H]3C[C@](C)(C(=O)O)CC[C@]3(C)CC[C@]12C | MTT | 48 h | 430 nM |
| CSC(=NNC(=O)c1ccc(O)cc1)SC | MTT | 5 days | > 100000 nM |
| CC[C@@]1(OC(=O)Cc2c(C)n(C(=O)c3ccc(Cl)cc3)c3ccc(OC)cc23)C(=O)OCc2c1cc1n(c2=O)Cc2cc3cc4c(cc3nc2-1)OCO4 | MTT |  | 46 nM |
| COc1ccc2[nH]cc(CCNc3nccc(Nc4cccc5c4ccn5C)n3)c2c1 | fluorescence | 72 h | 9.2 nM |
| N.N.[Cl][Pt][Cl] | MTS | 72 h | 41700 nM |
| CC[C@@]1(OC(=O)[C@@H](N)CCCCN)C(=O)OCc2c1cc1n(c2=O)Cc2cc3cc4c(cc3nc2-1)OCO4 | MTT |  | 28 nM |
| CSC(=NNC(=O)c1ccc(Cl)c(Cl)c1)SC | MTT | 5 days | 28000 nM |
| CC[C@@]1(O)C(=O)OCc2c1cc1n(c2=O)Cc2cc3cc4c(cc3nc2-1)OCO4 | MTT | 72 h | 14 nM |
| CN[C@@H]1C[C@H]2O[C@@](C)([C@@H]1OC)n1c3ccccc3c3c4c(c5c6ccccc6n2c5c31)C(=O)NC4 | MTT |  | 15 nM |
| CC1=C(O)C(=O)C=C2C1=CC=C1[C@@]2(C)CC[C@@]2(C)[C@@H]3C[C@](C)(C(=O)OCCCn4cc(C=O)c5ccccc54)CC[C@]3(C)CC[C@]12C | MTT | 48 h | 570 nM |
| CCC1(OC(=O)C(C)c2ccc3cc(OC)ccc3c2)C(=O)OCc2c1cc1n(c2=O)Cc2cc3cc4c(cc3nc2-1)OCO4 (stereo not shown) | MTT |  | 2340 nM |
